ChEMBL document CHEMBL1140872, “Discovery of a potent and selective inhibitor for human carbonyl reductase 1 from propionate scanning applied to the macrolide zearalenone” (Bioorg Med Chem, 2009)

Columns and labels:
[1] = target: T1, Carbonyl reductase [NADPH] 3 (Homo sapiens) (UniProt O75828); assay: Binding affinity to human recombinant carbonyl reductase 3 expressed in Escherichia coli assessed as thermal shift by differential scanning fluorimetry in presence of NADPH
T1 sequence (whole entry): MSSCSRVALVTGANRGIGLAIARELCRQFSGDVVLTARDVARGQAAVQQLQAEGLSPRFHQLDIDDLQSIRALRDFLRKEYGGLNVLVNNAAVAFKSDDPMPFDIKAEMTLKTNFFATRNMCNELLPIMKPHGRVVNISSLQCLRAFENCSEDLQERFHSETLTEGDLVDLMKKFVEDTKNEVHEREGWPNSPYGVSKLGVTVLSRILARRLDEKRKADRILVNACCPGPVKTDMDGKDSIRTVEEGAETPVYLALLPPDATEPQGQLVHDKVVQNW
Procedure, shortened: (§1)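 Thermal-shift (DSF) binding assay with purified recombinant catalytic domains or proteins carrying an N- or C-terminal His6 tag or GST fusion. Purity was >95% by SDS/PAGE and identity was confirmed by MS. Protein was at 2 µM final in 10 mM HEPES pH 7.5 and 150 mM NaCl. Tm shift is reported, with 2 °C as the threshold for binding.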

[2] = target: T2, Carbonyl reductase [NADPH] 1 (Homo sapiens) (UniProt P16152); assay: Binding affinity to human recombinant carbonyl reductase 1 expressed in Escherichia coli assessed as thermal shift by differential scanning fluorimetry in presence of NADP+; procedure, shortened: as §1
T2 sequence (whole entry): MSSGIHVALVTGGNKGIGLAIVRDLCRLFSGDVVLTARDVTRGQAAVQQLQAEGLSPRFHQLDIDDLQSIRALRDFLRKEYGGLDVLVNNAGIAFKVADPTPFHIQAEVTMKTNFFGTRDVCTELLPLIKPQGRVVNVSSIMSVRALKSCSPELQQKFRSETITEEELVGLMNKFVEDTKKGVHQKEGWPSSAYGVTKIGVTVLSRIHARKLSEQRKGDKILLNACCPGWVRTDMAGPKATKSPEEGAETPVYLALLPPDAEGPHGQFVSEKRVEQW

[3] = target: T2, Carbonyl reductase [NADPH] 1 (Homo sapiens); assay: Binding affinity to human recombinant carbonyl reductase 1 expressed in Escherichia coli assessed as thermal shift by differential scanning fluorimetry in presence of NADPH; procedure, shortened: as §1
[4] = target: T3, Carbonyl reductase [NADPH] 1 (Homo sapiens, UniProt P16152); assay: Binding affinity to human recombinant carbonyl reductase 1 expressed in Escherichia coli assessed as NADPH oxidation using isatin as substrate
T3 sequence (P16152 whole entry): T2 sequence (whole entry)
Procedure, shortened: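 Purified recombinant CBR1 (200 nM) and NADPH were added to compound in 50 mM sodium phosphate, pH 6.8, 1 mM MgCl2. NADPH oxidation was followed as the fluorescence decrease at 460 nm (excitation 355 nm). Rates came from linear regression after normalising to the fluorescence rise at injection. Compounds were titrated at two isatin levels, with no-protein background subtracted. Sigmoidal fit gave IC50, then Ki from the isatin concentration.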

[5] = target: T2, Carbonyl reductase [NADPH] 1 (Homo sapiens); assay: Binding affinity to human recombinant carbonyl reductase 1 expressed in Escherichia coli assessed as NADPH oxidation at 200 uM relative to isatin
Procedure, shortened: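 Substrate test used 200 nM purified CBR1 and 200 µM NADPH, injected onto compound at 200 µM in 50 mM sodium phosphate pH 6.8 with 1 mM MgCl2. NADPH oxidation was read as the fluorescence decrease at 460 nm (excitation 355 nm). Rate came from linear regression after normalizing to the fluorescence rise on injection. Run in triplicate and expressed as % of the isatin rate.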

[6] = target: T1, Carbonyl reductase [NADPH] 3 (Homo sapiens); assay: Binding affinity to human recombinant carbonyl reductase 3 expressed in Escherichia coli assessed as thermal shift by differential scanning fluorimetry in presence of NADP+; procedure, shortened: as §1
[7] = target: T2, Carbonyl reductase [NADPH] 1 (Homo sapiens); assay: Binding affinity to human recombinant carbonyl reductase 1 expressed in Escherichia coli assessed as thermal shift by differential scanning fluorimetry in absence of cofactor; procedure, shortened: as §1
[8] = target: T1, Carbonyl reductase [NADPH] 3 (Homo sapiens); assay: Binding affinity to human recombinant carbonyl reductase 3 expressed in Escherichia coli assessed as thermal shift by differential scanning fluorimetry in absence of cofactor; procedure, shortened: as §1

SMILES | Tm [1] [°C] | Tm [2] [°C] | Tm [3] [°C] | IC50 [4] [nM] | Ki [4] [nM] | Activity [5] [%] | Tm [6] [°C] | Tm [7] [°C] | Tm [8] [°C]
O=c1cc(-c2ccccc2)oc2cc(O)cc(O)c12 [CHRYSIN] | < 2 | 4.6 | < 2 | 670 | 110 | 16.3 | < 2 | < 2 | < 2
COc1cc(O)c2c(c1)oc(=O)c1c3cc(O)c(O)cc3oc21 [WEDELOLACTONE] | < 2 | 5.1 | < 2 | 3780 | 600 | 5.8 | < 2 | 2 | < 2
COc1ccc(-c2coc3cc(O)cc(O)c3c2=O)cc1 [BIOCHANIN] | < 2 | 2.7 | < 2 | 12700 | 2030 | 9.3 | < 2 | < 2 | < 2
O=C1C[C@@H](c2ccc(O)cc2)Oc2cc(O)cc(O)c21 [NARINGENIN] | < 2 | 2.3 | < 2 | 21500 | 3430 | 4.7 | < 2 | < 2 | < 2
Oc1cc(Cl)ccc1Oc1ccc(Cl)cc1Cl [TRICLOSAN] | < 2 | 3.4 | < 2 | 400 | 60 | – | < 2 | < 2 | < 2
O=c1c(-c2ccc(O)cc2)coc2cc(O)cc(O)c12 | < 2 | < 2 | < 2 | – | – | – | < 2 | < 2 | < 2
O=c1c(O)c(-c2ccc(O)c(O)c2)oc2cc(O)cc(O)c12 | < 2 | < 2 | < 2 | – | – | – | < 2 | < 2 | < 2
